From ChEMBL document CHEMBL1133606, “2-Carbomethoxy-3-aryl-8-bicyclo[3.2.1]octanes: potent non-nitrogen inhibitors of monoamine transporters” (J Med Chem, 2000)

Key:
[1] = biological target: Monoamine transporters; serotonin & dopamine (UniProt P31645+Q01959); experiment: Selectivity, ratio of binding to serotonin transporter (SERT) and dopamine transporter (DAT); type: protein assay; conditions: Cercopithecidae
Procedure, shortened: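 Ratio computed as IC50 at SERT ([3H]citalopram binding) divided by IC50 at DAT ([3H]WIN 35,428 binding), both measured in caudate-putamen membranes.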

[2] = biological target: Sodium-dependent serotonin transporter (Homo sapiens, UniProt P31645); experiment: Inhibition of [3H]citalopram binding to the serotonin transporter in cynomolgus (macaca fascicularis) monkey caudate putamen.; type: tissue-based, Cercopithecidae; conditions: target entry is the homologue from another species
Procedure, shortened: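 Caudate-putamen membranes at 4 mg original wet tissue/mL final, competition vs 1 nM [3H]citalopram in 50 mM Tris·HCl pH 7.4 with 100 mM NaCl, 7–14 drug concentrations, 2 h at 0–4 °C. Filtration on 0.1% polyethyleneimine-presoaked filters, scintillation counting with cpm converted to dpm. Nonspecific binding with 1 μM fluoxetine. IC50 by EBDA, mean of triplicate experiments.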

Sequence of Sodium-dependent serotonin transporter (P31645 whole entry): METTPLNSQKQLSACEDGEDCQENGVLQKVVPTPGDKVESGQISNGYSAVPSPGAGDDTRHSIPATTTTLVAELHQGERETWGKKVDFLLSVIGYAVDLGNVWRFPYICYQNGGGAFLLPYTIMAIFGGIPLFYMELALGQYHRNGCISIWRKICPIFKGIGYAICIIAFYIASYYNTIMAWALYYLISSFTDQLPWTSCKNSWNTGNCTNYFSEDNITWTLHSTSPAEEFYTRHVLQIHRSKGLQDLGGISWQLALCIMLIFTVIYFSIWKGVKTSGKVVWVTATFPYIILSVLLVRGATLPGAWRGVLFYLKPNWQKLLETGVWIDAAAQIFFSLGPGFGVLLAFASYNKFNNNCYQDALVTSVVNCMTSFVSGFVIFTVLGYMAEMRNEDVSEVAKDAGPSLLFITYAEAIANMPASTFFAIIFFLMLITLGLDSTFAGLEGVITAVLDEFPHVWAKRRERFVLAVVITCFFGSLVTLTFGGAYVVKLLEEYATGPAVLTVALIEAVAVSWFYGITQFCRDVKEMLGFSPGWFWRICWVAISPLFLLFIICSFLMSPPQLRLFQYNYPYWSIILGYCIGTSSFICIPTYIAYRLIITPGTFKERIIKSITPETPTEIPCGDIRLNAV
Sequence of Monoamine transporters; serotonin & dopamine (P31645 whole entry, looked up): as the sequence (P31645 whole entry) above
Sequence of Monoamine transporters; serotonin & dopamine (Q01959 whole entry, looked up): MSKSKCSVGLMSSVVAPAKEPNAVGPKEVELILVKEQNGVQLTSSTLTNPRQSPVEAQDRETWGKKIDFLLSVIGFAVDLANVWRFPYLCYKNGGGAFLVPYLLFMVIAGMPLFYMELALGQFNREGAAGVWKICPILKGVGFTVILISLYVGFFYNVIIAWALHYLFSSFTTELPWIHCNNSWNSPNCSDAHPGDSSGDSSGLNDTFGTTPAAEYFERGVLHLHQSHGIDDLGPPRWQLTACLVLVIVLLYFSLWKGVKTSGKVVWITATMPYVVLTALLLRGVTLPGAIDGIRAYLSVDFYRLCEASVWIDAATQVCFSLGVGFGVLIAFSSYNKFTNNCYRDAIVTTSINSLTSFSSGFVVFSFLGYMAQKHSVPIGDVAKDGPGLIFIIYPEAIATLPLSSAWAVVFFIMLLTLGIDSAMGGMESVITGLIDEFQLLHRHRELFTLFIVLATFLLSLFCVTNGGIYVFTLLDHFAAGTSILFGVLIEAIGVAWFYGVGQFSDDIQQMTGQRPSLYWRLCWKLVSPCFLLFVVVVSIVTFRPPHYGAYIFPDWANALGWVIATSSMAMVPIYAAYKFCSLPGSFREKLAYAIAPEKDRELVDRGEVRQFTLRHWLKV

| Compound | Selectivity [1] | IC50 ([2]; read-out: IC50) [µM] | IC50 [2] |
| --- | --- | --- | --- |
| COC(=O)[C@H]1C2CCC(C2)C[C@@H]1c1ccc(Cl)c(Cl)c1 (stereo in doubt; 9a) [listing 1 of 2 here] | 14 | – | – |
| COC(=O)c1ccccc1-c1ccccc1 | – | > 70 | – |
| COC(=O)C1C(c2ccc(Cl)c(Cl)c2)CC2CCC1N2C (stereo in doubt; 14a) | 68 | – | – |
| COC(=O)[C@H]1C2CCC(C2)C[C@@H]1c1ccc2ccccc2c1 (stereo in doubt; 8b) [listing 1 of 2 here] | – | – | 0.807 µM |
| COC(=O)C1C(c2ccc(Cl)c(Cl)c2)CC2CCC1N2C (stereo in doubt; 13a) [listing 1 of 2 here] | – | – | 0.358 µM |
| COC(=O)C1=C(c2ccc3ccccc3c2)CC2CCC1C2 (stereo unspecified) | 119 | – | 1.31 µM |
| COC(=O)c1ccccc1-c1ccc2ccccc2c1 | 69 | – | 10 µM |
| COC(=O)C1C2CCC(C2)CC1c1ccccc1 (stereo unspecified) | 25 | > 20 | – |
| COC(=O)[C@@H]1C2CCC(C2)C[C@@H]1c1ccc2ccccc2c1 (stereo partly specified) | 2 | – | 0.06 µM |
| COC(=O)C1C(c2ccc(Cl)c(Cl)c2)CC2CCC1N2C (stereo in doubt; 12a) [listing 1 of 2 here] | – | – | 0.002 µM |
| COC(=O)[C@H]1C2CCC(C2)C[C@@H]1c1ccc(Cl)c(Cl)c1 (stereo in doubt; 9a) [listing 2 of 2 here] | – | – | 0.18 µM |
| COC(=O)c1ccccc1-c1ccc(F)cc1 | 2 | 33 | – |
| COC(=O)C1=C(c2ccc3ccccc3c2)CC2CCC1N2C (stereo unspecified) | 38 | 0.109 | – |
| COC(=O)C1=C(c2ccc(F)cc2)CC2CCC1C2 (stereo unspecified) | 91 | – | 35.4 µM |
| COC(=O)C1C(c2ccc3ccccc3c2)CC2CCC1N2C (stereo unspecified) | 4 | – | 0.00219 µM |
| COC(=O)C1C(c2ccc(Cl)c(Cl)c2)CC2CCC1N2C (stereo in doubt; 13a) [listing 2 of 2 here] | 179 | – | – |
| COC(=O)C1=C(c2ccc(F)cc2)CC2CCC1N2C (stereo unspecified) | 20 | 7.99 | – |

| Compound | Selectivity [1] | IC50 ([2]; read-out: IC50) [µM] | IC50 [2] |
| --- | --- | --- | --- |
| COC(=O)C1=C(c2ccc(Cl)c(Cl)c2)CC2CCC1C2 (stereo unspecified) | 726 | – | – |
| COC(=O)[C@H]1C(c2ccc3ccccc3c2)CC2CCC1N2C (stereo partly specified) | 10 | – | 0.00595 µM |
| COC(=O)[C@H]1C2CCC(C2)C[C@@H]1c1ccc2ccccc2c1 (stereo in doubt; 9b) [listing 1 of 2 here] | – | – | 0.064 µM |
| COC(=O)C1=C(c2ccc(Cl)c(Cl)c2)CC2CCC1N2C (stereo unspecified) | 723 | – | – |
| COC(=O)C1C(c2ccc(Cl)c(Cl)c2)CC2CCC1N2C (stereo in doubt; 12a) [listing 2 of 2 here] | 2 | – | – |
| COC(=O)[C@H]1C2CCC(C2)C[C@@H]1c1ccc2ccccc2c1 (stereo in doubt; 9b) [listing 2 of 2 here] | 4 | – | – |
| COC(=O)[C@H]1C2CCC(C2)C[C@@H]1c1ccc2ccccc2c1 (stereo in doubt; 8b) [listing 2 of 2 here] | 67 | – | – |
| COC(=O)[C@H]1C2CCC(C2)C[C@@H]1c1ccc(Cl)c(Cl)c1 (stereo in doubt; 7a) [listing 1 of 2 here] | – | – | 0.033 µM |
| COC(=O)[C@H]1[C@@H](c2ccc(F)cc2)C[C@H]2CC[C@H]1N2C (stereo in doubt; 13c) | – | – | 12.2 µM |
| COC(=O)[C@@H]1C2CCC(C2)C[C@@H]1c1ccc(Cl)c(Cl)c1 (stereo partly specified) | 46 | – | 0.65 µM |
| COC(=O)c1ccccc1C(=O)OC [DIMETHYL PHTHALATE] | – | > 100 | – |
| COC(=O)C1=C(c2ccccc2)CC2CCC1C2 (stereo unspecified) | – | > 10 | – |
| COC(=O)c1ccccc1-c1ccc(Cl)cc1 | 68 | 46 | – |
| COC(=O)C1=C(c2ccccc2)CC2CCC1N2C (stereo unspecified) | – | – | Not Active |
| COC(=O)[C@@H]1C2CCC(C2)CC1c1ccc2ccccc2c1 (stereo partly specified) | 4 | – | 0.106 µM |
| COC(=O)[C@H]1C2CCC(C2)C[C@@H]1c1ccc(Cl)c(Cl)c1 (stereo in doubt; 7a) [listing 2 of 2 here] | 3 | – | – |
